How the values were obtained:
Format in all cases: functional, cell-based
PC-3 = assay: Cytotoxicity against human androgen-independent PC3 cells assessed as cell cell viability after 3 days by WST-1 cell proliferation assay; settings: PC-3, 72 h
In short: (§1)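 Human prostate cancer cells (LNCaP androgen-dependent; PC-3 and DU145 androgen-independent) were exposed to drug for 3 days, and viability was read by WST-1 proliferation assay. IC50 was taken as the drug concentration giving 50% inhibition of cell viability, reported as mean ± standard error of the mean.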

LNCaP = assay: Cytotoxicity against human androgen-dependent LNCAP cells assessed as inhibition of cell viability after 3 days by WST-1 cell proliferation assay; settings: 72 h; in short: as §1
DU-145 = assay: Cytotoxicity against human androgen-independent DU145 cells assessed as inhibition of cell viability after 3 days by WST-1 cell proliferation assay; settings: DU-145, 72 h; in short: as §1

Row | SMILES | IC50 (PC-3) [nM] | IC50 (LNCaP) [nM] | IC50 (DU-145) [nM]
1 | CC(C)CCn1ccnc1/C=C/C(=O)/C=C/c1coc2ccccc2c1=O | 3600 | 4000 | 5800
2 | CCC(CC)n1ccnc1/C=C/C(=O)/C=C/c1coc2ccccc2c1=O | 2900 | 2800 | 5200
3 | Cn1ccnc1/C=C/C(=O)/C=C/c1coc2ccccc2c1=O | 2800 | 2300 | 4500
4 | O=c1c(O)c(-c2ccc(O)c(O)c2)oc2cc(O)cc(O)c12 [QUERCETIN] | > 100000 | 45500 | > 100000
5 | CCCCn1ccnc1/C=C/C(=O)/C=C/c1coc2ccccc2c1=O | 2000 | 2000 | 4300
6 | CCCCCn1ccnc1/C=C/C(=O)/C=C/c1coc2ccccc2c1=O | 2100 | 1800 | 2700
7 | CCn1ccnc1/C=C/C(=O)/C=C/c1coc2ccccc2c1=O | 1800 | 1000 | 3000
8 | CC(C)n1ccnc1/C=C/C(=O)/C=C/c1coc2ccccc2c1=O | 2300 | 1200 | 3300
9 | CCCC(C)n1ccnc1/C=C/C(=O)/C=C/c1coc2ccccc2c1=O (configuration not stated) | 3200 | 3900 | 1400
10 | O=c1c(-c2ccc(O)cc2)coc2cc(O)cc(O)c12 [GENISTEIN] | 68600 | 37400 | > 100000
11 | CCCn1ccnc1/C=C/C(=O)/C=C/c1coc2ccccc2c1=O | 2400 | 2100 | 4600
12 | CCC(C)n1ccnc1/C=C/C(=O)/C=C/c1coc2ccccc2c1=O (configuration not stated) | 1800 | 1300 | 3300
13 | COc1cc(/C=C/C(=O)CC(=O)/C=C/c2ccc(O)c(OC)c2)ccc1O [CURCUMIN] |  | 12100 | 

Source: ChEMBL document CHEMBL3621054, “A new class of hybrid anticancer agents inspired by the synergistic effects of curcumin and genistein: Design, synthesis, and anti-proliferative evaluation” (Bioorg Med Chem Lett, 2015)
